Measured values: ChEMBL document CHEMBL1765024, “Fluorescent cyclin-dependent kinase inhibitors block the proliferation of human breast cancer cells” (Bioorg Med Chem, 2011)
Activity calls are given as the source filed them. The calls are words filed in the database; no cut-off is given here.

Key:
MCF7 [1] = test: Drug uptake in human MCF7 cell cytoplasm at 10 uM after 1 hr using propidium iodide staining by two-photon confocal microscopy; format: ADME, cell-based; conditions: mcf7, 1 h
How it was run: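 Cells (5 × 10^5) were treated with 10 µM compound for 1 h, PBS-washed and fixed in 4% formaldehyde. Nuclei were stained with propidium iodide for 5 min before mounting. Imaging used two-photon confocal microscopy, 63× oil, excitation 720 nm, emission 480–520 nm, with DIC for morphology.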

MCF7 [2] = test: Cell cycle arrest in human MCF7 cells assessed as accumulation at G2/M phase at 5 to 10 uM after 24 hrs using propidium iodide staining by flow cytometry; format: functional, cell-based
How it was run: (§1)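 Asynchronous cells were treated with 5 or 10 µM compound or DMSO for 24 h (also 16 and 40 h). They were trypsinized, washed in PBS and fixed/permeabilized in 70% ethanol. Staining was with RNase and propidium iodide for 30 min in the dark at room temperature, followed by flow cytometry. Phase percentages are given minus DMSO control; mean of triplicates.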

MDA-MB-231 [3] = test: Drug uptake in human MDA-MB-231 cell cytoplasm at 10 uM after 3 to 24 hrs using propidium iodide staining by two-photon confocal microscopy; format: ADME, cell-based; conditions: mda-mb-231, 10 µM
[4] = biological target: CDK3/cyclin E (Homo sapiens) (UniProt P24864+O96020+Q00526); test: Inhibition of human CDK3/cyclin E at 0.1 uM after 40 mins relative to control; format: protein-complex assay
How it was run: (§2)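 Radiometric screen at 100 nM compound against purified human CDK/cyclin (5–10 mU). Incubation 40 min at room temperature, stopped with phosphoric acid. Read by filtermat scintillation. Activity expressed as % of control, N = 2.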

MCF7 [5] = test: Induction of apoptosis in human MCF7 cells assessed as aberrant gross morphological changes at 10 uM after 48 hrs using propidium iodide staining by confocal microscopic analysis; format: functional, cell-based
MDA-MB-231 [6] = test: Cell cycle arrest in human MDA-MB-231 cells assessed as accumulation at sup G1 phase at 5 to 10 uM after 24 hrs using propidium iodide staining by flow cytometry; format: functional, cell-based; how it was run: as §1
MCF7 [7] = test: Induction of apoptosis in human MCF7 cells assessed as viable cells at 10 uM after 24 hrs using annexinV-propidium iodide staining by flow cytometry (reference value: 70.32%); format: functional; conditions: MCF7, 24 h, read-out: Activity
MDA-MB-231 [8] = test: Induction of apoptosis in human MDA-MB-231 cells assessed as decrease in Bcl2 protein level at 10 uM after 48 hrs by Western blotting; format: functional, cell-based
How it was run: (§3)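 MDA-MB-231 cells were treated with vehicle or 10 µM compound for 48 h (and 72 h). Lysates were cleared and protein measured by BCA. Equal protein was run on 10% SDS–PAGE and transferred to PVDF, blocked in 5% milk overnight, and probed 2 h with anti-Bcl-2, Bax or PARP. HRP secondary was applied for 1 h, with ECL detection.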

MCF7 [9] = test: Induction of apoptosis in human MCF7 cells assessed as decrease in cell number at 10 uM after 48 hrs using propidium iodide staining by confocal microscopic analysis; format: functional, cell-based
MCF7 [10] = test: Drug uptake in human MCF7 cell cytoplasm at 10 uM after 3 to 24 hrs using propidium iodide staining by two-photon confocal microscopy; format: ADME, cell-based; conditions: mcf7, 10 µM
MDA-MB-231 [11] = test: Induction of apoptosis in human MDA-MB-231 cells assessed as decrease in caspase 7 protein level at 10 uM after 48 hrs by Western blotting; format: functional, cell-based
MDA-MB-231 [12] = test: Induction of apoptosis in human MDA-MB-231 cells assessed as induction of PARP cleavage at 10 uM after 48 hrs by Western blotting; format: functional, cell-based; how it was run: as §3
MCF7 [13] = test: Ratio of IC50 for human CL 10.3 cells expressing p-glycoprotein to IC50 for human MCF7 cells; format: functional
How it was run: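 MCF-7 and its P-glycoprotein-overexpressing MDR subline CL 10.3 were grown in DMEM with 10% heat-inactivated FBS. Compounds in DMSO were serially diluted in medium and given to cells for 72 h. Read-out was WST-1 reduction (450 nm, 630 nm reference). IC50 interpolated from log concentration versus fraction surviving; mean (SEM) of triplicates. Ratio is CL 10.3 IC50 over MCF-7 IC50.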

[14] = biological target: Cyclin-dependent kinase 7/ cyclin H (Homo sapiens) (UniProt P51946+P50613); test: Inhibition of human CDK7/cyclinH/MAT1 at 0.1 uM after 40 mins relative to control; format: protein-complex assay; how it was run: as §2
MCF7 [15] = test: Cell cycle arrest in human MCF7 cells assessed as accumulation at G2/M phase at 5 to 10 uM after 16 to 40 hrs using propidium iodide staining by flow cytometry; format: functional, cell-based; how it was run: as §1

CDK3/cyclin E (Homo sapiens), sequence (O96020 whole entry, looked up): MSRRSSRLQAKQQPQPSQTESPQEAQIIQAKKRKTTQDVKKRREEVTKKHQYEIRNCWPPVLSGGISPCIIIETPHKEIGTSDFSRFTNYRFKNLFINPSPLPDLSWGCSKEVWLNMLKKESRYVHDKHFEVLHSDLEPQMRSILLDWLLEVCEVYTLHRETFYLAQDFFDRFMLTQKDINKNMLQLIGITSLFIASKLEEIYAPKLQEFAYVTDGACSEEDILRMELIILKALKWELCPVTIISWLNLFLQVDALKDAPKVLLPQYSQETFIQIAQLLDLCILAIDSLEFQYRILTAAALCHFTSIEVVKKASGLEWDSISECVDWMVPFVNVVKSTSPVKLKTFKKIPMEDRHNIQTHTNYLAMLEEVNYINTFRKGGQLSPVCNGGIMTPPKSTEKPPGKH
CDK3/cyclin E (Homo sapiens), sequence (P24864 whole entry, looked up): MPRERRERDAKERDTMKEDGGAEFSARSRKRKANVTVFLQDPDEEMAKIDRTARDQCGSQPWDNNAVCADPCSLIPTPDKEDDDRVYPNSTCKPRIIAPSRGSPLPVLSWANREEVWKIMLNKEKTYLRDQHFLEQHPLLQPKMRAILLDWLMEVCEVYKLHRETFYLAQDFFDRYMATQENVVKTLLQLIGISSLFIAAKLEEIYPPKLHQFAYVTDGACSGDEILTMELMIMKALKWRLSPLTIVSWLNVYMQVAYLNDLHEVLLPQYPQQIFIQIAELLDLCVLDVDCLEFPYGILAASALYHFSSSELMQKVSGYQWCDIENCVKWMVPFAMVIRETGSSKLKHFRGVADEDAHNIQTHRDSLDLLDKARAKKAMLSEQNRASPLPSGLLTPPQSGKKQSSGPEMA
CDK3/cyclin E (Homo sapiens), sequence (Q00526 whole entry, looked up): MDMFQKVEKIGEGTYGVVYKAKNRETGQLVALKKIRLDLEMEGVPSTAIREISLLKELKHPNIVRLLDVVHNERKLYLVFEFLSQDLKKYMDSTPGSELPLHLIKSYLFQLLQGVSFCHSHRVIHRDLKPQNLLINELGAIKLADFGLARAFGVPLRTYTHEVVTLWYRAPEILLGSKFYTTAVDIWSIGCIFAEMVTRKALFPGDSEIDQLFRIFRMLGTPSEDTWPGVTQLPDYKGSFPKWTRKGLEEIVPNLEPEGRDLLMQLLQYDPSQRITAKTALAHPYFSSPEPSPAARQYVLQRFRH

CC(C)[C@H](CO)Nc1nc(Nc2ccc(C(=O)NCCNS(=O)(=O)c3cccc4c(N(C)C)cccc34)c(Cl)c2)c2ncn(C(C)C)c2n1
Activity (MCF7 [1]): Active | Activity (MCF7 [2]): Active | Activity (MDA-MB-231 [3]): Active | inhibition [4]: 65% | Activity (MCF7 [5]): Active | Activity (MDA-MB-231 [6]): Active | viability at 10 µM (MCF7 [7]): 48.9% | Activity (MDA-MB-231 [8]): Active | Activity (MCF7 [9]): Active | Activity (MCF7 [10]): Active | Activity (MDA-MB-231 [11]): Active | Activity (MDA-MB-231 [12]): Active | Ratio IC50 (MCF7 [13]): 9.8 | inhibition [14]: 69% | Activity (MCF7 [15]): Active
